# Assay outcomes from PubChem.
# In the library only some 3.5% were active in any assay of this set; here they are far more common.
# STAT3 act: STAT3 signaling activation | AID 871 | U3A cells, IL-6 STAT3-luciferase reporter, luminescence; 100% = signal with IL-6 EC80 alone | activation (% of control), % at 5.6 µM | hit rate 0.91% among 190,000;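 active = activation above the screen-wide mean of compound activation plus 3 SD, cut at about 130% in these data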;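 note: 0% = background luminescence of wells with medium and substrate only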
#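 Assay system – human STAT1-deficient U3A cells with stable STAT3-luciferase reporter · Also added – IL-6 (33 ng/mL) · Schedule – compound 1 h, then IL-6 6 h at 37 °C · Technique – reporter luminescence signal · Evaluation – % activation versus median of IL-6-stimulated wells · Benchmarks – IL-6-only wells as 100% reference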
# hK5 inh: kallikrein 5 (human) inhibition; Q9Y337; recombinant hK5, fluorogenic AMC substrate cleavage; inhibition, % at 5 µM; hit rate 0.59% among 210,000; AID 873;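 active = inhibition of 40% or more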;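 note: 0% = enzyme controls without compound and 100% = no-enzyme blanks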
# thrombin 1536: thrombin (human) inhibition | P00734 | alpha-thrombin, Boc-VPR-AMC fluorogenic substrate cleavage | inhibition, % at 5 µM | hit rate 0.26% among 220,000;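 active = inhibition at or above 40%; inactive = inhibition below 40%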;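 note: 0% = enzyme with no compound and 100% = wells without enzyme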
#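 Material: human alpha-thrombin protein. Incubation: reaction at ambient temperature. Technique: fluorescence of released AMC, ex 355 nm, em 460 nm. Control set: no-compound enzyme wells and no-enzyme blanks. Also added: Boc-VPR-AMC substrate, 15 µM final. Buffer or medium: pH 7.5 Tris (50 mM) with NaCl 150 mM, Tween 20 0.05%.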
# FXIIa inh 1536: blocks human coagulation factor XIIa protease activity | AID 800 | P00748 | hit rate 0.3% among 220,000 | purified FXIIa, Boc-QGR-AMC fluorogenic substrate, 2 h | inhibition, % at 5 µM; in the data active = inhibition above about 40%;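 note: 0% = enzyme with no compound and 100% = blank without enzyme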
# FXIa inh 1536: blocks human coagulation factor XIa protease activity | P03951 | purified FXIa, Boc-Glu-Ala-Arg-AMC fluorogenic substrate | inhibition, % at 5 µM | hit rate 0.14% among 220,000;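 active = inhibition of at least 40%; inactive = inhibition below 40%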;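 note: fluorescence of freed AMC excited at 355 nm; 0% = enzyme without compound and 100% = no enzyme blank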
# AHR activator: activators of human aryl hydrocarbon receptor. AHR-responsive luciferase reporter cells, luminescence. activation, % at 5 µM. hit rate 2.5% among 320,000. AID 2796; in the data active = activation above about 47%;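 note: 0% = vehicle wells and 100% = reference agonist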
# Target sequence (P35869 whole entry, looked up): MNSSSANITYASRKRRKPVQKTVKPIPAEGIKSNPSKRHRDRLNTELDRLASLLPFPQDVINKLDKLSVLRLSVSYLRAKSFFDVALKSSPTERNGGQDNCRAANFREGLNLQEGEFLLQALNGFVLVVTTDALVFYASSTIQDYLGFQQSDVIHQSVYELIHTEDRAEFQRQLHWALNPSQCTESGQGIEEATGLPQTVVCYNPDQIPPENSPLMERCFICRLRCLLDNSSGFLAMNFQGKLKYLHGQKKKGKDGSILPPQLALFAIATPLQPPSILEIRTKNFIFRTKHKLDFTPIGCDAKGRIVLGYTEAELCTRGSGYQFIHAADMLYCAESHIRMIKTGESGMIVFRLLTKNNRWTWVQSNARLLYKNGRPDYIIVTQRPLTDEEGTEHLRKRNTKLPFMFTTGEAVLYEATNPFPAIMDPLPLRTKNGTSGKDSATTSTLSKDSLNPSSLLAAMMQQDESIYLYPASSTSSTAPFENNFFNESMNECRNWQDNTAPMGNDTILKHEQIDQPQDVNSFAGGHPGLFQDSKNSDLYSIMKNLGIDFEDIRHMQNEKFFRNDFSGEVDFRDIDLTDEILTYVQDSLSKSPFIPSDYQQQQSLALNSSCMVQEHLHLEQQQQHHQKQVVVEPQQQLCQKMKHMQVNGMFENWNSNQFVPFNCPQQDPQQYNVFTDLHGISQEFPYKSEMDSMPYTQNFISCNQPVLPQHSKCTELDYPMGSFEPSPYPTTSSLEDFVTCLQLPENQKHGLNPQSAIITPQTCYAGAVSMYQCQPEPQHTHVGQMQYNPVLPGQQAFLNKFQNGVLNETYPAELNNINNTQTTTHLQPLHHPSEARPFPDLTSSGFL
# Starred values were filed as active, the others as inactive; x = not tested or not shown.
SMILES,STAT3 act,hK5 inh,thrombin 1536,FXIIa inh 1536,FXIa inh 1536,AHR activator
CCN(CC)C(=O)c1c(NC(=O)c2ccccc2)sc(C)c1C,99.2,-17.4,-14.7,15.8,-9.4,23.0
COC(=O)N/N=C/c1cn(CCOc2ccccc2)c2ccccc12,x,-2.7,-11.7,0.3,1.0,46.8
COc1cccc(C2c3c(oc4ccccc4c3=O)C(=O)N2Cc2ccco2)c1 (stereo unspecified),x,x,x,x,x,81.8*
O=C(N/N=C/c1cccc(F)c1)c1c(O)c2ccccc2[nH]c1=O,103.9,17.4,45.2*,-3.6,-14.2,7.2
O=C(/C=C/c1cccc(F)c1)Nc1nccs1,96.2,-7.4,-16.7,-7.9,-4.1,19.4
Cc1cc(C(=O)NC(=S)Nc2ccccc2N2CCCC2)ccc1[N+](=O)[O-],107.1,-3.5,-7.3,5.7,2.6,49.7*
COc1ccc2[nH]c(=O)c(CN(C(=O)c3cccnc3)c3ccccc3C)cc2c1,x,-1.2,-1.8,14.5,1.5,3.1
COc1ccc(C2C3=C(CCCC3=O)Nc3nc4ccccc4n32)cc1OC (stereo unspecified),93.9,x,x,x,x,x
CCCOc1ccccc1OCC(=O)Nc1cc(Cl)ccc1-n1cncn1,x,x,x,x,x,12.5
Cc1cc(Cn2nc(C(=O)NCC3CC3)cc2-c2ccccc2)on1,x,x,x,x,x,-1.3
CC(C)(C)c1ccc(-c2nnc(SCC(=O)NC3CCS(=O)(=O)C3)n2N)cc1 (stereo unspecified),103.8,-4.2,-5.5,4.5,-1.5,5.0
CC(C)C(=O)n1nc(-c2cccnc2)nc1NCc1cccs1,94.9,-5.7,99.7*,-2.8,13.1,14.8
CNc1nc(Nc2ccc(C)c(Cl)c2)c2cnn(C)c2n1,x,x,x,x,x,36.7
COc1cc(NS(=O)(=O)c2ccc(NC(=O)/C=C/c3cccc([N+](=O)[O-])c3)cc2)ncn1,97.3,5.8,-7.2,10.4,3.6,103.6*
COc1ccc(-c2[nH]c(-c3ccc4c(c3)OCO4)nc2-c2ccccc2)cc1,90.1,-12.8,-1.6,0.1,-2.5,73.7*
COc1ccc(CNc2nc(-c3cccnc3)nn2C(=O)C(C)C)cc1,95.2,-14.6,98.7*,3.4,-1.8,x
O=C(O)c1cc(Sc2ccc(Br)cc2)nc2ccccc12,104.8,43.2*,2.6,36.9,31.1,x
Cc1nn2c(-c3ccncc3)ccnc2c1Br,96.4,-4.2,-3.9,3.1,-3.5,-0.9
Clc1ccc(-c2cccs2)nn1,91.7,-0.1,-0.6,3.7,-2.7,-2.5
CCCc1ccc(OCc2ccc(C(=O)NCc3cccnc3)o2)c(OC)c1,105.9,3.0,-4.4,10.7,-1.2,50.5*
CCNC(=S)N/N=C/c1cc(Br)cc(Br)c1OC,91.5,3.6,-0.6,14.6,4.8,62.9*
CCOC(=O)C1=NNC2(c3ccc(C)cc3)C(=O)N(c3ccc(Cl)cc3)C(=O)C12 (stereo unspecified),99.1,-26.3,1.8,6.9,6.6,-0.4
C/C(=N\NC(=O)OC(C)(C)C)c1ccc(-n2ccnc2)cc1,98.9,-3.0,-1.7,4.2,-1.6,68.3*
CC(=O)Oc1ccc(-c2csc(Nc3cccc(C)n3)n2)cc1,x,x,x,x,x,14.2
CSc1nc2cc3c(cc2n1C(=O)c1ccc(C)cc1)OCCO3,102.9,25.6,87.7*,14.8,67.4*,5.5
SMILES,STAT3 act,hK5 inh,thrombin 1536,FXIIa inh 1536,FXIa inh 1536,AHR activator
Cc1cc(C)n2nc(-c3sccc3-n3c(C)ccc3C)cc2n1,92.2,-17.2,3.5,11.0,-31.9,52.0*
CCN1C(=O)[C@H]2[C@@H](c3ccc(-c4ccc(Cl)c(Cl)c4)c(OC)c3)N3CCCC[C@@]3(C(=O)OC)[C@H]2C1=O,x,x,x,x,x,2.2
c1ccc2nc(-c3nc4ccccc4o3)ccc2c1,35.7,-18.4,-5.4,0.5,-1.8,90.0*
O=C(CNC(=S)N(CCCN1CCOCC1)Cc1cccs1)N1CCCC1,81.8,3.3,-1.3,11.4,0.8,4.2
CC(C)=CCC12Oc3cc(O)ccc3C1(O)Oc1cc(O)c([C@H]3C=C(C)CC(c4ccc(O)cc4O)[C@H]3C(=O)c3ccc(O)cc3O)c(O)c1C2=O (stereo partly specified),x,x,x,x,x,0.7
CSc1ncccc1C(=O)Nc1nnc(C2CC2)s1,103.6,-13.3,0.7,-0.7,-4.2,60.7*
O=C1NC2(Nc3ccccc31)C(=O)Nc1ccccc12 (stereo unspecified),107.7,-6.0,-5.8,9.7,-2.1,51.1*
COc1ccc(-c2oc3ccc(N4CCOCC4)cc3c2/C=C/c2ccc(OC)c(OC)c2)cc1,x,x,x,x,x,33.3
O=C(NNc1nc2ccccc2s1)c1ccccc1F,76.1,-96.8,-4.0,3.1,-7.1,16.3
COc1ccc(-c2nc3nc(C)cc(C)n3n2)cc1,111.0,-0.9,-0.5,12.0,1.0,42.5
Cc1cc(-n2c(SCc3ccccc3F)nc3n[nH]c(C)c3c2=N)ccc1Cl,94.5,3.4,-6.0,9.6,0.6,55.5*
CC1=CCC2C(=O)N(c3ccc(C)cc3)C(=O)C2C1 (stereo unspecified),99.4,16.4,-1.6,-3.5,-9.9,0.5
Oc1cccc(/C=N/N(Cc2ccccc2)c2ccccc2)c1,106.2,-5.0,-8.3,x,-3.3,3.6
Cc1ccccc1Nc1nc(N)nc(CCl)n1,x,-0.4,-9.4,2.6,-2.1,1.3
Cc1nc(NC(N)=S)sc1C(=O)Nc1ccccc1,91.5,-2.7,0.5,8.9,2.9,105.3*
CCOc1ccc(-n2c(N)c(-c3nc4ccccc4[nH]3)sc2=S)cc1,90.0,-153.6,-1.2,4.0,1.5,72.0*
COc1ccc(NC(C)=O)cc1NC(=O)c1ccc(Cl)cc1,90.0,-10.8,-4.6,6.4,-4.9,28.7
C=CCc1c(C)nc(-c2ccccc2)nc1N/N=C(\C)c1ccc(N)cc1,102.8,-10.6,-2.7,12.4,6.8,51.0*
O=C1N=C(c2ccccc2)S/C1=C\c1cccs1,102.5,2.0,61.3*,36.3,34.6,15.3
COC(=O)c1ccccc1NC(=O)C1CC(=O)N(C2CCCCC2)C1 (stereo unspecified),95.5,63.5*,28.3,14.2,1.2,-4.1
COc1cc(-c2noc(C)c2C#Cc2ccc(N)cc2)cc(OC)c1OC,x,x,x,x,x,26.3
Cc1sc2ncnc(N[C@@H](Cc3c[nH]c4ccccc34)C(=O)O)c2c1C,129.9,-7.9,-4.2,-5.7,-2.0,48.0*
O=C(Cc1ccccc1[N+](=O)[O-])Nc1ccc2c(c1)OCO2,101.9,-8.3,-4.6,1.5,-6.0,61.4*
Cc1nc(Nc2nc(=O)c3ccccc3n2C)nc2c(C)cccc12,141.5*,x,x,x,x,x
O=C(Nc1ccc(-c2cn3c(n2)SCC3)cc1)c1ccc2ccccc2n1,86.2,12.7,0.2,6.8,0.4,-1.7
Cn1c(-c2ccccc2)c(/C=N/NC(=O)c2cccnc2)c2ccccc21,131.4,-6.3,3.0,8.3,-3.9,59.1*
Cc1ccc(C)[n+](CC(=O)c2ccc(-c3ccccc3)cc2)c1,96.4,-4.7,x,4.9,1.8,19.1
Cc1ccc(S(=O)(=O)/N=C/c2ccco2)cc1,101.4,86.9*,104.4*,30.8,4.7,5.2
CC(=O)NN1C(=O)/C(=C2/Sc3ccc(Cl)cc3N2C)SC1=S,x,x,x,x,x,17.2
